As usually defined, the inhibition is the drop in the measured response relative to a control, in per cent.

The record followed here is ChEMBL document CHEMBL2331148, “Design and synthesis of imidazole and triazole derivatives as Lp-PLA₂ inhibitors and the unexpected discovery of highly potent quaternary ammonium salts” (Bioorg Med Chem Lett, 2013).

Experiment [1] is filed under the species Oryctolagus cuniculus. In words: Inhibition of rabbit plasma Lp-PLA2 at 10 microM by liquid scintillation counting. The experiment is classed as cell-free. In a few lines: (§1)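 Plasma used as the enzyme source. Compounds were added from DMSO solution to buffer of 50 mmol/L HEPES (pH 7.4) and 150 mmol/L NaCl. Preincubated 5 min at 37 °C, then [3H]PAF (1uCi) was added and incubated 10 min at 37 °C. Lipids were extracted with CHCl3/MeOH (2:1) and centrifuged at 12000g, 4 °C, 15 min. Supernatant radioactivity was counted. Result is % inhibition at the tested concentration.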

For experiment [2], the species on record is Homo sapiens. In words: Inhibition of human plasma Lp-PLA2 at 1 nM by liquid scintillation counting. In kind it is cell-free. In a few lines:
as §1

The species named for experiment [3] is Oryctolagus cuniculus. In words: Inhibition of rabbit plasma Lp-PLA2 at 100 nM by liquid scintillation counting. In kind it is cell-free. In a few lines:
as §1

The species named for experiment [4] is Homo sapiens. Description: Inhibition of human plasma Lp-PLA2 at 10 nM by liquid scintillation counting. The experiment is classed as cell-free. In a few lines: as §1
Experiment [5] is filed under the species Oryctolagus cuniculus. Description: Inhibition of rabbit plasma Lp-PLA2 at 10 nM by liquid scintillation counting. The experiment is classed as cell-free. In a few lines: as §1
Experiment [6] has as its system Mus musculus. Description: Inhibition of plasma Lp-PLA2 in Apo-E mouse model at 50 mg/kg, ip measured after 24 hrs by in vivo inhibition assay. The experiment is classed as functional, organism-based. Also on record: dose 50 mg/kg.
The species entered for experiment [7] is Oryctolagus cuniculus. Description: Inhibition of rabbit plasma Lp-PLA2 at 1 microM by liquid scintillation counting. In kind it is cell-free. In a few lines:
as §1

Experiment [8] deals with Mus musculus. Description: Inhibition of plasma Lp-PLA2 in Apo-E mouse model at 50 mg/kg, ip measured after 12 hrs by in vivo inhibition assay. Also on record: dose 50 mg/kg. The experiment is classed as functional, organism-based.

The source made the active and inactive calls. The calls are words filed in the database; no cut-off is given here.

For the compound `CCn1c(Cc2ccc(-c3ccc(C(F)(F)F)cc3)cc2)nnc1Cn1c(SCc2ccc(F)cc2)nc(=O)c2c1CCC2`, the inhibition in experiment [1] turned out to be 40%.

As for `CC(C)c1nnc(Cn2c(SCc3ccc(F)cc3)nc(=O)c3c2CCC3)n1Cc1ccc(-c2ccc(C(F)(F)F)cc2)cc1`, the inhibition in experiment [2] is 71%; in experiment [3], 91%; in experiment [4], 92%; in experiment [5], 34%.

For `C[N+](C)(Cc1ccc(F)cc1)Cc1nnc(Cn2c(SCc3ccc(F)cc3)nc(=O)c3c2CCC3)n1Cc1ccc(-c2ccc(C(F)(F)F)cc2)cc1`, the inhibition worked out at 95% in experiment [2], 97% in experiment [3], 99% in experiment [4] and 91% in experiment [5]. Moreover, the inhibition result in experiment [6] is “Active”.

Turning to `Cc1ccc(-c2ccc(Cn3ccnc3Cn3c(SCc4ccc(F)cc4)nc(=O)c4c3CCC4)cc2)cc1`, the inhibition in experiment [1] came to 28%.

Take `O=c1nc(SCc2ccc(F)cc2)n(Cc2ncc(C[N+]3(Cc4ccc(F)cc4)CCCC3)n2Cc2ccc(-c3ccc(C(F)(F)F)cc3)cc2)c2c1CCC2`: the values for the inhibition in experiment [2], in experiment [4] and in experiment [5] were 79%, 97% and 88%, respectively.

Consider `CC(C)N(C)Cc1nnc(Cn2c(SCc3ccc(F)cc3)nc(=O)c3c2CCC3)n1Cc1ccc(-c2ccc(C(F)(F)F)cc2)cc1`, for which the inhibition turned out to be 35% in experiment [2], 85% in experiment [3], 77% in experiment [4] and 13% in experiment [5].

With `CCCCCCCCCCc1cnc(Cn2c(SCc3ccc(F)cc3)nc(=O)c3c2CCC3)n1CCN(CC)CC`, the inhibition in experiment [1] is 6%.

On to `O=c1nc(SCc2ccc(F)cc2)n(Cc2nccn2Cc2ccc(-c3ccc(C(F)(F)F)cc3)cc2)c2c1CCC2`, for which the inhibition turned out to be 80% in experiment [7] and 17% in experiment [3].

On to `CCCc1nnc(Cn2c(SCc3ccc(F)cc3)nc(=O)c3c2CCC3)n1Cc1ccc(-c2ccc(C(F)(F)F)cc2)cc1`, for which the inhibition was determined as 65% in experiment [2], 88% in experiment [3], 88% in experiment [4] and 25% in experiment [5].

In turn, `CCCCCCCCCCc1nnc(Cn2c(SCc3ccc(F)cc3)nc(=O)c3c2CCC3)n1CC` displayed an inhibition in experiment [1] of 27%.

Take `CN(C)C1CCN(Cc2nnc(Cn3c(SCc4ccc(F)cc4)nc(=O)c4c3CCC4)n2Cc2ccc(-c3ccc(C(F)(F)F)cc3)cc2)CC1`: the inhibition in experiment [2] stood at 57%; in experiment [3] it was 82%; in experiment [4] it was 71%; in experiment [5] it was 11%.

`C[C@@H]1CN(Cc2nnc(Cn3c(SCc4ccc(F)cc4)nc(=O)c4c3CCC4)n2Cc2ccc(-c3ccc(C(F)(F)F)cc3)cc2)C[C@H](C)O1`: the inhibition in experiment [2] came out at 23%; in experiment [3], 76%; in experiment [4] it was 69%; in experiment [5], 16%.

As to `CN(Cc1nnc(Cn2c(SCc3ccc(F)cc3)nc(=O)c3c2CCC3)n1Cc1ccc(-c2ccc(C(F)(F)F)cc2)cc1)C1CC1`, the inhibition in experiment [2] turned out to be 38%; in experiment [3] it was 86%; in experiment [4] it was 77%; in experiment [5] it was 16%.

For the compound `CN(Cc1ccc(F)cc1)Cc1nnc(Cn2c(SCc3ccc(F)cc3)nc(=O)c3c2CCC3)n1Cc1ccc(-c2ccc(C(F)(F)F)cc2)cc1`, the inhibition in experiment [2] was determined as 71%; in experiment [3] it was 90%; in experiment [4], 93%; in experiment [5] it was 10%.

In the case of `CCN(CC)CCN(Cc1ccc(-c2ccc(C(F)(F)F)cc2)cc1)C(=O)Cn1c(SCc2ccc(F)cc2)nc(=O)c2c1CCC2`, the inhibition in experiment [2] turned out to be 80%; in experiment [3], 99%; in experiment [4], 95%; in experiment [5], 82%. In addition, in experiment [8], the inhibition entry was “Active”.

Regarding `O=c1nc(SCc2ccc(F)cc2)n(Cc2nccn2Cc2ccc(-c3ccc(Cl)cc3)cc2)c2c1CCC2`, the inhibition in experiment [7] was 2%; in experiment [1] it was 50%.

Regarding `COC(=O)C(C)(C)N1CCN(Cc2nnc(Cn3c(SCc4ccc(F)cc4)nc(=O)c4c3CCC4)n2Cc2ccc(-c3ccc(C(F)(F)F)cc3)cc2)CC1`, the inhibition is 45% in experiment [2], 67% in experiment [3], 51% in experiment [4] and 15% in experiment [5].

Take `CCN(CC)Cc1nnc(Cn2c(SCc3ccc(F)cc3)nc(=O)c3c2CCC3)n1Cc1ccc(-c2ccc(C(F)(F)F)cc2)cc1`: the inhibition in experiment [2] is 60%; in experiment [3], 85%; in experiment [4], 78%; in experiment [5], 21%.

For the compound `CCN(CC)CCn1c(-c2ccc(-c3ccc(C(F)(F)F)cc3)cc2)cnc1Cn1c(SCc2ccc(F)cc2)nc(=O)c2c1CCC2`, the inhibition is 16% in experiment [7] and 20% in experiment [1].

For `O=c1nc(SCc2ccc(F)cc2)n(Cc2ncc(CN3CCCCC3)n2Cc2ccc(-c3ccc(C(F)(F)F)cc3)cc2)c2c1CCC2`, the inhibition was 58% in experiment [2], 86% in experiment [3], 69% in experiment [4] and 11% in experiment [5].

Consider `Cc1nnc(Cn2c(SCc3ccc(F)cc3)nc(=O)c3c2CCC3)n1Cc1ccc(-c2ccc(C(F)(F)F)cc2)cc1`, for which the inhibition in experiment [2] came out at 11%; in experiment [3] it was 79%; in experiment [4] it was 73%; in experiment [5] it was 10%.

With `C[N+](C)(C)Cc1nnc(Cn2c(SCc3ccc(F)cc3)nc(=O)c3c2CCC3)n1Cc1ccc(-c2ccc(C(F)(F)F)cc2)cc1`, the inhibition was found to be 77% in experiment [2], 93% in experiment [3], 97% in experiment [4] and 91% in experiment [5].

Regarding `CCN1CCN(Cc2nnc(Cn3c(SCc4ccc(F)cc4)nc(=O)c4c3CCC4)n2Cc2ccc(-c3ccc(C(F)(F)F)cc3)cc2)CC1`, the inhibition is 64% in experiment [2], 90% in experiment [3], 82% in experiment [4] and 20% in experiment [5].

As for `CN(C)Cc1nnc(Cn2c(SCc3ccc(F)cc3)nc(=O)c3c2CCC3)n1Cc1ccc(-c2ccc(C(F)(F)F)cc2)cc1`, the inhibition in experiment [2] was found to be 62%; in experiment [3], 88%; in experiment [4] it was 85%; in experiment [5], 21%.

In the case of `O=c1nc(SCc2ccc(F)cc2)n(Cc2nncn2Cc2ccc(-c3ccc(C(F)(F)F)cc3)cc2)c2c1CCC2`, the inhibition in experiment [7] worked out at 95%; in experiment [3] it was 67%.

Consider `CC(O)c1nnc(Cn2c(SCc3ccc(F)cc3)nc(=O)c3c2CCC3)n1Cc1ccc(-c2ccc(C(F)(F)F)cc2)cc1` (configuration not stated), for which the inhibition stood at 68% in experiment [2], 90% in experiment [3], 89% in experiment [4] and 29% in experiment [5].

Regarding `O=c1nc(SCc2ccc(F)cc2)n(Cc2nnc(CO)n2Cc2ccc(-c3ccc(C(F)(F)F)cc3)cc2)c2c1CCC2`, the inhibition in experiment [2] worked out at 58%; in experiment [3], 73%; in experiment [4], 65%; in experiment [5] it was 23%.

For the compound `O=c1nc(SCc2ccc(F)cc2)n(Cc2nccn2Cc2ccc(-c3ccccc3)cc2)c2c1CCC2`, the inhibition in experiment [1] worked out at 3%.

As to `O=c1nc(SCc2ccc(F)cc2)n(Cc2ncc(CN3CCCC3)n2Cc2ccc(-c3ccc(C(F)(F)F)cc3)cc2)c2c1CCC2`, the inhibition turned out to be 21% in experiment [2], 79% in experiment [3], 67% in experiment [4] and 10% in experiment [5].

Consider `CCN(CC)Cc1cnc(Cn2c(SCc3ccc(F)cc3)nc(=O)c3c2CCC3)n1Cc1ccc(-c2ccc(C(F)(F)F)cc2)cc1`, for which the inhibition worked out at 52% in experiment [2], 88% in experiment [3], 75% in experiment [4] and 10% in experiment [5].

As to `CC(=O)NCc1nnc(Cn2c(SCc3ccc(F)cc3)nc(=O)c3c2CCC3)n1Cc1ccc(-c2ccc(C(F)(F)F)cc2)cc1`, the inhibition was 44% in experiment [2], 67% in experiment [3], 67% in experiment [4] and 8% in experiment [5].

On to `O=c1nc(SCc2ccc(F)cc2)n(Cc2nnc(C3CC3)n2Cc2ccc(-c3ccc(C(F)(F)F)cc3)cc2)c2c1CCC2`, for which the inhibition in experiment [2] came to 68%; in experiment [3], 87%; in experiment [4], 93%; in experiment [5], 34%.

Regarding `CCCCCCCCCCCCn1ccnc1Cn1c(SCc2ccc(F)cc2)nc(=O)c2c1CCC2`, the inhibition in experiment [7] is 42%; in experiment [1] it was 88%.

`C[N+](C)(Cc1ccc(F)cc1)Cc1cnc(Cn2c(SCc3ccc(F)cc3)nc(=O)c3c2CCC3)n1Cc1ccc(-c2ccc(C(F)(F)F)cc2)cc1`: the inhibition in experiment [2] came to 85%; in experiment [3], 99%; in experiment [4], 97%; in experiment [5], 97%.

For the compound `CCS(=O)(=O)NCc1nnc(Cn2c(SCc3ccc(F)cc3)nc(=O)c3c2CCC3)n1Cc1ccc(-c2ccc(C(F)(F)F)cc2)cc1`, the inhibition in experiment [2] stood at 49%; in experiment [3] it was 75%; in experiment [4], 68%; in experiment [5], 7%.

In the case of `CN(C)Cc1cnc(Cn2c(SCc3ccc(F)cc3)nc(=O)c3c2CCC3)n1Cc1ccc(-c2ccc(C(F)(F)F)cc2)cc1`, the inhibition in experiment [2] turned out to be 54%; in experiment [3] it was 87%; in experiment [4], 75%; in experiment [5], 13%.

Regarding `CCn1c(Cn2c(SCc3ccc(F)cc3)nc(=O)c3c2CCC3)nnc1-c1ccc(-c2ccc(C(F)(F)F)cc2)cc1`, the inhibition in experiment [7] was found to be 21%; in experiment [1] it was 34%.
